From ChEMBL document CHEMBL1165858, “Synthesis and biological evaluation of beta-chloro vinyl chalcones as inhibitors of TNF-alpha and IL-6 with antimicrobial activity” (Eur J Med Chem, 2010)
Values after ≈ are worked out from the molar mass of the structure shown. Active and inactive are the calls of the source. The rule behind the calls is not given here.

What was measured:
[1] = tested on: Proteus vulgaris; experiment: Antibacterial activity against Proteus vulgaris NCIM 2813 after 24 hrs by disc diffusion method; type: functional; conditions: for MIC: Proteus vulgaris, NCIM 2813, 24 h
How it was run: (§1)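 Paper disc diffusion (6.25 mm Whatman no.1 discs, dry-heat sterilized at 140 °C for 1 h) loaded with compounds at different concentrations in DMSO. Discs were placed in triplicate on nutrient agar seeded with fresh bacterial culture and incubated at 37 °C for 24 h, with solvent and growth controls. Zones of inhibition (mm) and MIC, the concentration completely inhibiting growth, were recorded.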

[2] = Cytotoxicity against […] at 10 uM; type: cell-based
[3] = tested on: Klebsiella pneumoniae; experiment: Antibacterial activity against Klebsiella pneumoniae NCIM 5082 after 24 hrs by disc diffusion method; type: functional; conditions: for MIC: Klebsiella pneumoniae, NCIM 5082, 24 h; how it was run: as §1
[4] = tested on: Escherichia coli; experiment: Antibacterial activity against Escherichia coli NCIM 2065 after 24 hrs by disc diffusion method; type: functional; conditions: for MIC: Escherichia coli, NCIM 2065, 24 h; how it was run: as §1
[5] = tested on: Staphylococcus aureus; experiment: Antibacterial activity against Staphylococcus aureus NCIM 2120 after 24 hrs by disc diffusion method; type: functional; conditions: for MIC: Staphylococcus aureus, NCIM 2120, 24 h; how it was run: as §1
[6] = tested on: Bacillus subtilis; experiment: Antibacterial activity against Bacillus subtilis NCIM 2546 after 24 hrs by disc diffusion method; type: functional; conditions: for MIC: Bacillus subtilis, NCIM 2546, 24 h; how it was run: as §1
[7] = tested on: THP-1; experiment: Antiinflammatory activity in human THP1 cells assessed as inhibition of LPS-induced TNFalpha secretion at 10 uM treated 30 mins before LPS challenge measured after 24 hrs by ELISA relative to control; type: functional
How it was run: (§2)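 THP-1 cells were grown in RPMI 1640 with 10% FBS and penicillin/streptomycin, then differentiated with PMA. Compound or vehicle (0.5% DMSO) was added for 30 min at 37 °C, followed by LPS (E. coli 0127:B8, final 1 µg/mL). After 24 h at 37 °C in 5% CO2, TNF-α and IL-6 in the supernatants were quantified by ELISA. Values are the mean of n = 2.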

[8] = tested on: Aspergillus fumigatus; experiment: Antibacterial activity against Aspergillus fumigatus NCIM 902 after 72 hrs by disc diffusion method; type: functional; conditions: for MIC: Aspergillus fumigatus, NCIM 902, 72 h
How it was run: (§3)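 Agar disc diffusion against fungi. Fungi were maintained on potato dextrose agar at (25 ± 2) °C for five days before use. Compounds were dissolved in DMSO (10 mg/mL initial solutions) and loaded on discs placed on freshly seeded plates alongside a solvent control disc. Plates were held at 4 °C for 24 h for diffusion, then incubated at 37 ± 5 °C for 72 h. Zones of inhibition (mm) and MICs were recorded.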

[9] = tested on: Candida albicans; experiment: Antibacterial activity against Candida albicans NCIM 3100 at > 100 […] after 72 hrs by disc diffusion method; type: functional, organism-based
[10] = tested on: Trichoderma viride; experiment: Antibacterial activity against Trichoderma viride TT after 72 hrs by disc diffusion method; type: functional; conditions: for MIC: Trichoderma viride, TT, 72 h; how it was run: as §3
[11] = tested on: Penicillium chrysogenum; experiment: Antibacterial activity against Penicillium chrysogenum NCIM 707 at > 100 […] after 72 hrs by disc diffusion method; type: functional, organism-based
[12] = tested on: Aspergillus niger; experiment: Antibacterial activity against Aspergillus niger NCIM 545 at > 100 […] after 72 hrs by disc diffusion method; type: functional, organism-based
[13] = tested on: THP-1; experiment: Antiinflammatory activity in human THP1 cells assessed as inhibition of LPS-induced IL-6 secretion at 10 uM treated 30 mins before LPS challenge measured after 24 hrs by ELISA relative to control; type: functional; how it was run: as §2
[14] = tested on: Penicillium chrysogenum; experiment: Antibacterial activity against Penicillium chrysogenum NCIM 707 after 72 hrs by disc diffusion method; type: functional; conditions: for MIC: Penicillium chrysogenum, NCIM 707, 72 h; how it was run: as §3
[15] = tested on: Aspergillus niger; experiment: Antibacterial activity against Aspergillus niger NCIM 545 after 72 hrs by disc diffusion method; type: functional; conditions: for MIC: Aspergillus niger, NCIM 545, 72 h; how it was run: as §3
[16] = tested on: Staphylococcus aureus; experiment: Antibacterial activity against Staphylococcus aureus NCIM 2120 at > 100 […] after 24 hrs by disc diffusion method; type: functional, organism-based
[17] = tested on: Candida albicans; experiment: Antibacterial activity against Candida albicans NCIM 3100 after 72 hrs by disc diffusion method; type: functional; conditions: for MIC: Candida albicans, NCIM 3100, 72 h; how it was run: as §3
[18] = tested on: Bacillus subtilis; experiment: Antibacterial activity against Bacillus subtilis NCIM 2546 at > 100 […] after 24 hrs by disc diffusion method; type: functional, organism-based
[19] = tested on: Escherichia coli; experiment: Antibacterial activity against Escherichia coli NCIM 2065 at > 100 […] after 24 hrs by disc diffusion method; type: functional, organism-based
[20] = tested on: Proteus vulgaris; experiment: Antibacterial activity against Proteus vulgaris NCIM 2813 at > 100 […] after 24 hrs by disc diffusion method; type: functional, organism-based
[21] = tested on: Klebsiella pneumoniae; experiment: Antibacterial activity against Klebsiella pneumoniae NCIM 5082 at > 100 […] after 24 hrs by disc diffusion method; type: functional, organism-based

Compound	inhibition zone (IZ) [1] [mm]	Activity [2]	inhibition zone (IZ) [3] [mm]	MIC [3] [µg/mL]	inhibition zone (IZ) [4] [mm]	inhibition zone (IZ) [5] [mm]	MIC [5] [µg/mL]	inhibition zone (IZ) [6] [mm]	MIC [6] [µg/mL]	inhibition at 10 µM [7] [%]	inhibition zone (IZ) [8] [mm]	inhibition zone (IZ) [10] [mm]	inhibition at 10 µM [13] [%]	MIC [8] [µg/mL]	MIC [10] [µg/mL]	inhibition zone (IZ) [14] [mm]	MIC [14] [µg/mL]	inhibition zone (IZ) [15] [mm]	MIC [15] [µg/mL]	inhibition zone (IZ) [17] [mm]	further results
CC1(C)S[C@@H]2[C@H](NC(=O)Cc3ccccc3)C(=O)N2[C@H]1C(=O)O [PENICILLIN G]	22	Non-toxic	21	25 (≈ 74.8 µM)	18	20	25 (≈ 74.8 µM)	22	25 (≈ 74.8 µM)												MIC [1]: 25 µg/mL (≈ 74.8 µM); MIC [4]: 25 µg/mL (≈ 74.8 µM)
COc1cc(O)c(C(=O)/C=C/C=C(\Cl)c2ccc(C)cc2)c(OC)c1	19	Non-toxic	18	25 (≈ 69.7 µM)	12	16	50 (≈ 139 µM)	15	50 (≈ 139 µM)	17	10	13	36								MIC [1]: 25 µg/mL (≈ 69.7 µM); MIC [9]: inactive; MIC [11]: inactive; MIC [12]: inactive
COc1cc(O)c(C(=O)/C=C/C=C(\Cl)c2ccccc2Cl)c(OC)c1	20	Non-toxic	18	25 (≈ 65.9 µM)	14	16	50 (≈ 132 µM)	16	50 (≈ 132 µM)	17	14	14	43	50 (≈ 132 µM)	50 (≈ 132 µM)	16	50 (≈ 132 µM)	16	50 (≈ 132 µM)		MIC [1]: 25 µg/mL (≈ 65.9 µM); MIC [9]: inactive; MIC [4]: 50 µg/mL (≈ 132 µM)
C[C@@H]1C[C@H]2[C@@H]3CCC4=CC(=O)C=C[C@]4(C)[C@@]3(F)[C@@H](O)C[C@]2(C)[C@@]1(O)C(=O)CO [DEXAMETHASONE]		Non-toxic								69			90								
COc1cc(OC)cc(/C(Cl)=C/C=C/C(=O)c2c(O)cc(OC)cc2OC)c1		Non-toxic								13	14	14	45	50 (≈ 124 µM)	50 (≈ 124 µM)	15	50 (≈ 124 µM)	16	50 (≈ 124 µM)	12	MIC [16]: inactive; MIC [18]: inactive; MIC [19]: inactive; MIC [20]: inactive; MIC [21]: inactive
COc1cccc(/C(Cl)=C/C=C/C(=O)c2c(O)cc(OC)cc2OC)c1		Non-toxic	14	50 (≈ 133 µM)	10	15	50 (≈ 133 µM)			11	16	16	39	50 (≈ 133 µM)	50 (≈ 133 µM)	17	25 (≈ 66.7 µM)	16	50 (≈ 133 µM)	13	
GENTAMICIN [listing 1 of 2 here]		Non-toxic																			
OC(Cn1cncn1)(Cn1cncn1)c1ccc(F)cc1F [FLUCONAZOLE]											20	22		25 (≈ 81.6 µM)	25 (≈ 81.6 µM)	22	25 (≈ 81.6 µM)	20	25 (≈ 81.6 µM)	18	MIC [17]: 25 µg/mL (≈ 81.6 µM)
COc1ccc(/C(Cl)=C/C=C/C(=O)c2c(O)cc(OC)cc2OC)c(OC)c1		Non-toxic	13			14	50 (≈ 124 µM)			0	10	10	33			14	50 (≈ 124 µM)				MIC [9]: inactive; MIC [18]: inactive; MIC [19]: inactive; MIC [12]: inactive; MIC [20]: inactive
COc1cc(O)c(C(=O)/C=C/C=C(\Cl)c2ccc(Br)cc2)c(OC)c1	12	Non-toxic	20	25 (≈ 59 µM)	15	14	50 (≈ 118 µM)	18	25 (≈ 59 µM)	8	20	18	58	25 (≈ 59 µM)	25 (≈ 59 µM)	18	25 (≈ 59 µM)	14	50 (≈ 118 µM)	14	MIC [17]: 25 µg/mL (≈ 59 µM); MIC [4]: 50 µg/mL (≈ 118 µM)
COc1cc(O)c(C(=O)/C=C/C=C(\Cl)c2ccc(Cl)cc2)c(OC)c1	15	Non-toxic	18	25 (≈ 65.9 µM)	15	18	25 (≈ 65.9 µM)	20	25 (≈ 65.9 µM)	13	17	15	74	25 (≈ 65.9 µM)	50 (≈ 132 µM)	12		16	50 (≈ 132 µM)	12	MIC [1]: 50 µg/mL (≈ 132 µM); MIC [4]: 50 µg/mL (≈ 132 µM)
COc1cc(O)c(C(=O)/C=C/C=C(\Cl)c2ccc(F)cc2)c(OC)c1	18	Non-toxic	14	50 (≈ 138 µM)	16	14	50 (≈ 138 µM)	22	25 (≈ 68.9 µM)	16	14	16	83	50 (≈ 138 µM)	50 (≈ 138 µM)	14	50 (≈ 138 µM)	17	25 (≈ 68.9 µM)	10	MIC [1]: 25 µg/mL (≈ 68.9 µM); MIC [4]: 50 µg/mL (≈ 138 µM)
GENTAMICIN [listing 2 of 2 here]	18		22					24													
COc1cc(O)c(C(=O)/C=C/C=C(\Cl)c2ccc(Cl)cc2Cl)c(OC)c1	19	Non-toxic	15	50 (≈ 121 µM)	14	19	25 (≈ 60.4 µM)	17	50 (≈ 121 µM)	0	17	18	67	50 (≈ 121 µM)	25 (≈ 60.4 µM)	17	25 (≈ 60.4 µM)	10		10	MIC [1]: 25 µg/mL (≈ 60.4 µM); MIC [4]: 50 µg/mL (≈ 121 µM)
